Test results reported in ChEMBL document CHEMBL3600361, “Hydnocarpin-Type Flavonolignans: Semisynthesis and Inhibitory Effects on Staphylococcus aureus Biofilm Formation” (J Nat Prod, 2015).
Values after ≈ are worked out from the molar mass of the structure shown. Active and inactive are the calls of the source. The calls are words filed in the database; no cut-off is given here.

Legend:
Staphylococcus aureus [1] = assay: Inhibition of biofilm formation in Staphylococcus aureus 8325-4 after 24 hrs by microtiter plate assay; format: functional, organism-based; conditions: for EC50: Staphylococcus aureus, 8325-4, 24 h
Summary of the method: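 Static 96-well crystal-violet assay with S. aureus 8325-4. Inoculum came from an overnight BHI agar culture, suspended in 0.9% NaCl to McF 0.5, 5 μL per well into TS medium containing compounds as monosodium salts at […]. Plates ran 24 h at 37 °C. Wells were rinsed three times, stained with 1% crystal violet for 15 min and eluted with 96% ethanol. Read at A630, at least triplicate.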

Staphylococcus aureus [2] = assay: Toxicity in Staphylococcus aureus 8325-4 assessed as inhibition of bacterial growth; format: organism-based
Staphylococcus aureus [3] = assay: Disruption of biofilm formation in Staphylococcus aureus 8325-4 after 24 hrs by microtiter plate assay; format: functional, organism-based
Staphylococcus aureus [4] = assay: Inhibition of biofilm formation in Staphylococcus aureus 8325-4 at 8 mM after 24 hrs by microtiter plate assay in presence of glucose; format: functional; conditions: 8325-4, 24 h
Summary of the method: (§1)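 Same static crystal-violet biofilm protocol as above, with 1% glucose added to the TS medium. S. aureus 8325-4 grew 24 h at 37 °C with the compound. Adherent cells were stained with crystal violet, eluted in ethanol and read at A630. Means come from three independent experiments.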

Staphylococcus aureus [5] = assay: Inhibition of biofilm formation in Staphylococcus aureus 8325-4 at […] after 24 hrs by microtiter plate assay in presence of glucose; format: functional, organism-based; summary of the method: as §1
Staphylococcus aureus [6] = assay: Antibacterial activity against Staphylococcus aureus ATCC 29213 assessed as reduction of enrofloxacin MIC at 1 ug/ml by microbroth dilution method; format: functional
Summary of the method: (§2)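 Standard broth microdilution in Mueller-Hinton broth gave MICs. For the combination lines, enrofloxacin MIC was measured with the tested compound present at the stated concentration.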

Staphylococcus aureus [7] = assay: Antibacterial activity against Staphylococcus aureus ATCC 29213 assessed as reduction of enrofloxacin MIC at 8 ug/ml by microbroth dilution method; format: functional; summary of the method: as §2
Staphylococcus aureus [8] = assay: Antibacterial activity against Staphylococcus aureus ATCC 29213 assessed as reduction of enrofloxacin MIC at 32 ug/ml by microbroth dilution method; format: functional; summary of the method: as §2
Staphylococcus aureus [9] = assay: Antibacterial activity against Staphylococcus aureus 8325-4 assessed as reduction of enrofloxacin MIC at 1 ug/ml by microbroth dilution method; format: functional; summary of the method: as §2
Staphylococcus aureus [10] = assay: Antibacterial activity against Staphylococcus aureus 8325-4 assessed as reduction of enrofloxacin MIC at 8 ug/ml by microbroth dilution method; format: functional; summary of the method: as §2
Staphylococcus aureus [11] = assay: Antibacterial activity against Staphylococcus aureus 8325-4 assessed as reduction of enrofloxacin MIC at 32 ug/ml by microbroth dilution method; format: functional; summary of the method: as §2
Staphylococcus aureus [12] = assay: Antibacterial activity against methicillin-resistant Staphylococcus aureus N315 assessed as reduction of enrofloxacin MIC at 1 ug/ml by microbroth dilution method; format: functional
Summary of the method: (§3)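 Standard microbroth dilution in Mueller-Hinton broth against methicillin-resistant S. aureus N315. The enrofloxacin MIC was determined with the test compound added to the broth.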

Staphylococcus aureus [13] = assay: Antibacterial activity against methicillin-resistant Staphylococcus aureus N315 assessed as reduction of enrofloxacin MIC at 8 ug/ml by microbroth dilution method; format: functional; summary of the method: as §3
Staphylococcus aureus [14] = assay: Antibacterial activity against methicillin-resistant Staphylococcus aureus N315 assessed as reduction of enrofloxacin MIC at 32 ug/ml by microbroth dilution method; format: functional; summary of the method: as §3
Staphylococcus aureus [15] = assay: Antibacterial activity against Staphylococcus aureus ATCC 29213 by microbroth dilution method; format: functional; summary of the method: as §2
Staphylococcus aureus [16] = assay: Antibacterial activity against Staphylococcus aureus 8325-4 by microbroth dilution method; format: functional; summary of the method: as §2
Staphylococcus aureus [17] = assay: Antibacterial activity against methicillin-resistant Staphylococcus aureus N315 by microbroth dilution method; format: functional
Summary of the method: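 MIC against methicillin-resistant S. aureus N315, determined by standard microbroth dilution in Mueller-Hinton broth.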

**Q.** How did the MBIC (Staphylococcus aureus [1]) turn out when `COc1cc([C@H]2Oc3cc(-c4oc5cc(O)cc(O)c5c(=O)c4O)ccc3O[C@@H]2CO)ccc1O` was run?
**A.** 64 µM

**Q.** And the EC50 (Staphylococcus aureus [1])?
**A.** 16 µg/mL (≈ 33.3 µM)

**Q.** And the Activity (Staphylococcus aureus [2])?
**A.** Non-toxic

**Q.** And the Activity (Staphylococcus aureus [3])?
**A.** inactive

**Q.** `COc1cc([C@@H]2Oc3cc(-c4cc(=O)c5c(O)cc(O)cc5o4)ccc3O[C@H]2CO)ccc1O` was tested. Which MBIC (Staphylococcus aureus [1]) did it give?
**A.** 8 µM

**Q.** And the EC50 (Staphylococcus aureus [1])?
**A.** 2 µg/mL (≈ 4.31 µM)

**Q.** And the Activity (Staphylococcus aureus [2])?
**A.** Non-toxic

**Q.** And the Activity (Staphylococcus aureus [3])?
**A.** inactive

**Q.** And the inhibition at 8000 µM (Staphylococcus aureus [4])?
**A.** 80%

**Q.** What about the inhibition (Staphylococcus aureus [5]) of the same molecule?
**A.** Active

**Q.** And the MIC (Staphylococcus aureus [6])?
**A.** 0.25 µg/mL

**Q.** And the MIC (Staphylococcus aureus [7])?
**A.** 0.0625 µg/mL

**Q.** What about the MIC (Staphylococcus aureus [8]) of the same molecule?
**A.** 0.0625 µg/mL

**Q.** What about the MIC (Staphylococcus aureus [9]) of the same molecule?
**A.** 0.125 µg/mL

**Q.** What about the MIC (Staphylococcus aureus [10]) of the same molecule?
**A.** 0.0625 µg/mL

**Q.** And the MIC (Staphylococcus aureus [11])?
**A.** 0.0625 µg/mL

**Q.** And the MIC (Staphylococcus aureus [12])?
**A.** 1 µg/mL

**Q.** What about the MIC (Staphylococcus aureus [13]) of the same molecule?
**A.** 0.5 µg/mL

**Q.** And the MIC (Staphylococcus aureus [14])?
**A.** 0.5 µg/mL

**Q.** With `COc1cc(C2Oc3cc(-c4cc(=O)c5c(O)cc(O)cc5o4)ccc3OC2CO)ccc1O` (racemic) as the molecule, how does the MBIC (Staphylococcus aureus [1]) read?
**A.** 32 µM

**Q.** And the EC50 (Staphylococcus aureus [1])?
**A.** 4 µg/mL (≈ 8.61 µM)

**Q.** What about the Activity (Staphylococcus aureus [2]) of the same molecule?
**A.** Non-toxic

**Q.** And the Activity (Staphylococcus aureus [3])?
**A.** inactive

**Q.** What does the source list for `COc1cc(C2Oc3c(O)cc(-c4cc(=O)c5c(O)cc(O)cc5o4)cc3C2CO)ccc1O` (stereo unspecified)?
**A.** MBIC (Staphylococcus aureus [1]): > 124 µM; EC50 (Staphylococcus aureus [1]): 64 µg/mL (≈ 138 µM); Activity (Staphylococcus aureus [2]): Non-toxic; Activity (Staphylococcus aureus [3]): inactive

**Q.** `COc1cc([C@H]2Oc3ccc(-c4cc(=O)c5c(O)cc(O)cc5o4)cc3O[C@@H]2CO)ccc1O` was tested. Which MBIC (Staphylococcus aureus [1]) did it give?
**A.** 64 µM

**Q.** And the EC50 (Staphylococcus aureus [1])?
**A.** 16 µg/mL (≈ 34.5 µM)

**Q.** And the Activity (Staphylococcus aureus [2])?
**A.** Non-toxic

**Q.** And the Activity (Staphylococcus aureus [3])?
**A.** inactive

**Q.** How did the MBIC (Staphylococcus aureus [1]) turn out when `COc1cc([C@H]2Oc3ccc([C@H]4Oc5cc(O)cc(O)c5C(=O)[C@@H]4O)cc3O[C@@H]2CO)ccc1O` [ISOSILYBIN A] was run?
**A.** 124 µM

**Q.** What about the EC50 (Staphylococcus aureus [1]) of the same molecule?
**A.** 32 µg/mL (≈ 66.3 µM)

**Q.** What about the Activity (Staphylococcus aureus [2]) of the same molecule?
**A.** Non-toxic

**Q.** What about the Activity (Staphylococcus aureus [3]) of the same molecule?
**A.** inactive

**Q.** What does the source list for `COc1cc([C@H]2Oc3cc(-c4cc(=O)c5c(O)cc(O)cc5o4)ccc3O[C@@H]2CO)ccc1O` [HYDNOCARPIN]?
**A.** MBIC (Staphylococcus aureus [1]): 64 µM; EC50 (Staphylococcus aureus [1]): 16 µg/mL (≈ 34.5 µM); Activity (Staphylococcus aureus [2]): Non-toxic; Activity (Staphylococcus aureus [3]): inactive

**Q.** Which results are given for `CCN1CCN(c2cc3c(cc2F)c(=O)c(C(=O)O)cn3C2CC2)CC1` [ENROFLOXACIN]?
**A.** MIC (Staphylococcus aureus [15]): 1 µg/mL (≈ 2.78 µM); MIC (Staphylococcus aureus [16]): 0.5 µg/mL (≈ 1.39 µM); MIC (Staphylococcus aureus [17]): 2 µg/mL (≈ 5.56 µM)

**Q.** `COc1cc(C2Oc3cc([C@H]4Oc5cc(O)cc(O)c5C(=O)[C@@H]4O)ccc3OC2CO)ccc1O` (stereo partly specified) [SILIBININ] was tested. Which MBIC (Staphylococcus aureus [1]) did it give?
**A.** > 124 µM

**Q.** What about the EC50 (Staphylococcus aureus [1]) of the same molecule?
**A.** 64 µg/mL (≈ 133 µM)

**Q.** What about the Activity (Staphylococcus aureus [2]) of the same molecule?
**A.** Non-toxic

**Q.** What about the Activity (Staphylococcus aureus [3]) of the same molecule?
**A.** inactive
